Reference: the EternaBench riboswitch data

Tested on: MS2 coat protein
Assay: apparent Kd, MS2 coat protein; higher = weaker binding; RNA-MaP array; FMN 200 µM where present
Procedure, shortened: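 Designs on Illumina sequencing-chip clusters, transcribed by stalled E. coli RNA polymerase, were exposed to SNAP-549-labelled MS2 coat protein in doubling steps from 0.7 or 1.5 nM up to 3 µM, without and then with constant ligand. The buffer held 100 mM Tris-HCl pH 7.5, 80 mM KCl, 4 mM MgCl2, BSA, DTT, yeast tRNA and Tween-20. Apparent Kd values are medians of filtered per-cluster binding-curve fits to green signal normalised to red-channel RNA signal and control-cluster median Fmax.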

[1] = designed as: ON switch for flavin mononucleotide, no ligand
[2] = ligand present: flavin mononucleotide, designed as: ON switch for flavin mononucleotide
[3] = designed as: OFF switch for flavin mononucleotide, no ligand
[4] = ligand present: flavin mononucleotide, designed as: OFF switch for flavin mononucleotide

Row | Sequence | apparent Kd [1] [µM] | apparent Kd [2] [µM] | apparent Kd [3] [µM] | apparent Kd [4] [µM]
1 | AGCUAAAUGUCAGGAUAUGCCCGCCAGGUGGAAGCAGAAGGGACAUACCAGACAUGAGGAUCACCCAUGUAAACUGGGUAAGAA | 0.142 | 0.126 | – | –
2 | UCGGCGCGAGGAUAUGCGGUUCCUCCCUCGGGCCGGAGCGUACAUGAGGAUCACCCAUGUAGAAGGCGCGCCGC | – | – | 0.0139 | 0.0151
3 | GUCAGCUCGUGAGGAUAUACAUCACUGCUUCGGCAGUGUAUUAAAAUAACAUGAGGAUCACCCAUGUAGAAGGCACGAGCUGAU | – | – | 0.00469 | 0.00551
4 | AAGUGUAUAGGAUAUGCGUGGAAAAGGUGUAUUCACUAGCGACAUGAGGAUCACCCAUGUAGAAGGGUAUGUAA | – | – | 0.124 | 0.064
5 | AGGGAGUAAGGAUAUGCUGCUCGUCACUUGCGUGAUGAGUAGCAGAAGGUACAUGAGGAUCACCCAUGUAAAGA | – | – | 0.03 | 0.0229
6 | ACUUGUAAGUAGAAGGCAGUCAUUAUAUUAAUCAUGUAGACAUGAGGAUCACCCAUGUAGAGUACUGAGGAUAUACAUCGAUAG | – | – | 0.0125 | 0.00985
7 | ACUGAUCAUGAGGAUAUGCGCCAGAACGCCGGCGUAGAAGGCGUGACAUGAGGAUCACCCAUGUCAGUUCGCGA | – | – | 0.0592 | 0.0603
8 | GGAUUACAUGAGGAUCACCCAUGUGAGGAUAUCGAUGUCCAGUAGGGCGUGCGGGACUCGAGAAGGCACUUGGA | – | – | 0.0475 | 0.177
9 | GGGUACAUCGCAGGAUAUCAUGUAAAUACAUGAGGAUCACCCAUGUCGAUGGAGACAUCGGAGAUUGAGAAGGCCGAUGUACCG | 0.622 | 0.322 | – | –
10 | GUGUACAUAUCAGGAUAUCUAUUUCCUACAUGAGGAUCACCCAUGUAGGUGAUCACCCAAGUAAAGGAGAAGGGAUAUGUAUAC | 0.0787 | 0.0245 | – | –
11 | AUCAGCUAGUCAGGAUAUACGUCACUGCGUCAGCAGUGUGGUAAGAUCACAUGAGGAUCACCCAUGUAGAAGGGACGAGCUGAU | – | – | 0.0142 | 0.295
12 | AGCUACGUUUCGUAGCAGCUAGGUGAGGAUAUUCAAUUUUUCACAUGAGGAUCACCCAUGUAUGAAAAGAAGGCGCCUAGAAAG | 0.00445 | 0.00404 | – | –
13 | GGAUUUUACUAGUUUUCUAUACAUGAGGAUCACCCAUGUUUUUAGGAUAUCAGCGUGAAACACGCUGAGAAGGAAGAACAAUCC | – | – | 0.0154 | 0.0185
14 | AAAAAUCCAGCGCAGGAUAUCGCAGGGUGCACAUGAGGAUCACCCAUGUGUACCCAAACACCCUGCGAGAAGGGCGUUGGAAAAAA | 0.0112 | 0.00968 | – | –
15 | GUCAAGCUAGGAUAUACAUGAGGAUCACCCAUGUUAUCCUCGUGGGCAGUUUCUUCAUGUAGAAGGAGCAAAGG | – | – | 0.038 | 0.0166
16 | AGCUGUGGCCGAGGAUAUACAUCCUUUAUAACCGAUGAAUAUCAUCGGACAUGAGGAUCACCCAUGUAGAAGGCGGUCUCAGCA | – | – | 0.149 | 0.75
17 | GGGUGGCGUAGAGGAUAUGUGGUACAUGAGGAUCACCCAUGUGCAUAUGAUGUUCGUGUGUCAUCAUAGAAGGCUACGUCGCUA | 0.132 | 0.0629 | – | –
18 | UGGUACUAGGGAGGAUAUGGGAGGAUACAUGAGGAUCACCCAUGUUUAAGAAUGCCGAGAGGCAACUAGAAGGCCCUAGUACCU | 0.919 | 0.0637 | – | –
19 | UUAUACAUGAGGAUCUCCCAUGACAUGAGGAUCACCCAUGUGCAGGAUAUACGUGUUAUAAUAUAGUAGAAGGGCAGACUAUAU | – | – | 0.0411 | 0.0743
20 | GCCUCAUAGUAGAAGGGACUUAGACAGUAAAGUUUAUAGAGGAAAUAACAUGAGGAUCACCCAUGUCAGGAUAUACUAAGAGGC | – | – | 0.00742 | 0.00947
21 | AUUAAAACAUAGGAUAUCGAAUUUAUUAUUUAACGAGAAGGAUGAACAUGAGGAUCACCCAUGUGGUAUCAUGG | – | – | 0.149 | 0.308
22 | UGUAUUAACGGAGGAUAUCGAUAUCAAACAUGAGGAUCACCCAUGUUGAGGAUCACCCAUGUCCAUGAGAAGGCUGGCGUACUU | 0.0208 | 0.0206 | – | –
23 | CGACACCACACAGGAUAUGCUGGACUUUGUCCAGCAGAAGGGUGUAAACAUGAGGAUCACCCAUGUAUGGUGUCGAAAUUUAAU | 0.382 | 0.0211 | – | –
24 | AUAAUUUUAUAUAUCAUUUUAAUCAGAAGGCAUAACAUGAGGAUCACCCAUGUAAAUUAUUGUUAUGAGGAUAUGAAUUGGUUA | – | – | 0.0144 | 0.0548

Row | Sequence | apparent Kd [1] [µM] | apparent Kd [2] [µM] | apparent Kd [3] [µM] | apparent Kd [4] [µM]
25 | UUAAUAAUACAAGGAUAUCUAUUGUUCUUAAGACAUACAUGAGGAUCACCCAUGUUAAUAUAUGUAGAGAAGGUGUAUUUUCAG | 0.0305 | 0.0229 | – | –
26 | GGUACUCAAAGAGUACAAGGACGAACAUGAGGAUCACCCAUGUAGGAUAUGCUACUCAAAGAGUAGCAGAAGGACAUGUGCAGC | – | – | 0.0256 | 0.073
27 | UGAACUAUGUAGAAGGCCCACAUUUAUAUGUAGGGAGGAUAUACAUGAGGAUCACCCAUGUAAAGAGCAAGAGGAUUUGACAGA | – | – | 0.0107 | 0.0196
28 | GUUAGCGCAGGAUAUACAUGAGGAUCACCCAUGUCCUCAUGCGUUAAAGAGGUGAUCCGUAGAAGGGUGUAAAC | – | – | 0.18 | 0.25
29 | GCACGAGACUAAGGAUAUGAUGUACCUAUAUGUGACAUGAGGAUCACCCAUGUGGUAAGUAUGAUUCAGAAGGUAGAGACGUGC | 0.0282 | 0.0206 | – | –
30 | AGCUGUGGCCGAGGAUAUCUAUCCAAUAUAACCGAAAUAUAAUCGGACAUGAGGAUCACCCAUGUAGAGAAGGCGGUCUCAGCA | – | – | 0.0198 | 0.0255
31 | CACAAGAAAGUCGAACUAUGUAGGAGAAGGAGUAUAACAUGACAUGAGGAUCACCCAUGUGCCAAUUAGGAUAUUUUAUAUGGG | – | – | 0.184 | 0.0977
32 | GGGCCGUAGUAGAAGGGAUAUACGUUAGGUAUAUCAGGAUAUACAUGAGGAUCACCCAUGUUCUAACAGUGAUAGUCCUCCCUU | – | – | 0.0155 | 0.0331
33 | CUUUUGUGAGGAUAUUAGUAGUAAAUAAAUAAAAUUUCUACUGAGAAGGCACAUGAGGAUCACCCAUGUUCCUC | – | – | 0.0319 | 0.182
34 | UUUAAGUCAGGAUAUCGUUAAUUUAAUUGUUUGUUUUAGUUCGAGAAGGGACAUGAGGAUCACCCAUGUAAUUU | – | – | 0.0343 | 0.0389
35 | UGGUACAUCGGAGGAUAUCAUGUAAAUACAUGAGGAUCACCCAUGUCGAUGGAGACAUCGGAGAUUGAGAAGGCCGAUGUACCU | 0.48 | 0.0234 | – | –
36 | AUCAGCUCGUCAGGAUAUACGUCACUGCGUCAGCAGUGUGGUAAUAUCACAUGAGGAUCACCCAUGUAGAAGGGACGAGCUGAU | – | – | 0.00527 | 0.00628
37 | CCGCAAAAGCAGGAUAUCGUAUCGGAUACGAUACGAGAAGGGCUAACAUGAGGAUCACCCAUGUGUCCUAGCGG | – | – | 0.0169 | 0.0256
38 | UUGGACGUCGUAGGAUAUGUAGGAUAUUCCUACAUGAGGAUCACCCAUGUUGACAUGGUAGAAGGACAGAAGGACGAUGUCCAU | 0.423 | 0.0534 | – | –
39 | CGUCCACAUGAGGAUCACCCAUGUGAGGAUAUCGAUGUCCCAGGGCGGGUGCGGGACUCGAGAAGGCGCUAGGU | – | – | 0.0233 | 0.029
40 | GACGCUAAAGGAUAUACAUGAGGAUCACCCAUGUUGAGGAAGGUUAGAUGAGGAGUAAGUAGAAGGUUAGGCGA | – | – | 0.038 | 0.0356
41 | GUUUCCACAGGAAGGAACACUCGGAGAAGGGCACAUGAGGAUCACCCAUGUGCGGCUCGUCACGUGCAGGAUAUUCGAUAUAGA | – | – | 0.0072 | 0.0175
42 | GUCGUGUCAGGAUAUACGUUUGUUUCUUUUUUUGUUGUUUAGUAGAAGGGACAUGAGGAUCACCCAUGUUUGUU | – | – | 0.0294 | 0.0474
43 | AUAGUGCGCGAGAAGGACGUACCACAUGUGGAUCACCUAUAUAAGGAACGUAGGAUAUUGCACAUGAGGAUCACCCAUGUGGAU | 0.0414 | 0.0341 | – | –
44 | GCCGAUUAAGUGAGGAUAUACCUAUGGAUACAUAGGUAGAAGGCACAUGAGGAUCACCCAUGUUCCUCAACGGC | – | – | 0.0156 | 0.0878
45 | GUUAAGGUAGGAUAUACGAUAAUAUAGGGUAGAAUUAUAACACAUGAGGAUCACCCAUGUAGAAGGACCAAUUG | – | – | 0.0312 | 0.0395
46 | GAGGGACAUGAGGAUCACCCAUGUGGUAAAUUUAAAGGAUAUUAGUGUGGGAAAGUAGGGUAAGAAGGUUGAUUGG | 0.0948 | 0.0801 | – | –
47 | GGAUCGAGUGUGAGGAUAUGCUGGUCCUUGGAUCAGCAGAAGGCACAUGAGGAUCACCCAUGUGUUCCCGAUCC | – | – | 0.0436 | 0.626
48 | AUUUUAAUAUAGGAUAUCGAAUUUAUUAUUUAACGAGAAGGAUAAACAUGAGGAUCACCCAUGUGGUAUCAUGG | – | – | 0.126 | 0.117
